From ChEMBL document CHEMBL4706565, “Anti-glioma effects of 2-aminothiophene-3-carboxamide derivatives, ANO1 channel blockers” (Eur J Med Chem, 2020) come the findings set out here.

Assay [1] has as its system U-251. In words: Inhibition of colony formation in human U251 cells incubated for 14 days by crystal violet dye based assay. The format is functional, cell-based. Particulars: dose 1-10 µM, time 14.0 day. In outline: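 U251 cells, 1.0×10^3 per well, treated with compound (1, 3 or 10 μM) for 2 weeks at 37 °C, 5% CO2. Colonies stained 24 h with crystal violet in methanol/formaldehyde/PBS, washed, extracted with 10% acetic acid and read at A570 nm. Compared against DMSO control.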

Assay [2] deals with U-251. The experiment in a line: Inhibition of cell migration in human U251 cells at 5 uM incubated for 18 hrs by wound healing assay. The format is functional, cell-based. In short, it runs like this: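 U251 monolayer, 2.0×10^5 cells/well, plated overnight, then scratched and washed with PBS. Incubated 18 h in complete medium with compound (1, 5 or 10 μM). Wound area imaged before and after incubation; migration ratio taken from migrated area. One-way ANOVA.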

Another assay addresses T1, Anoctamin-2 (Mus musculus, UniProt Q8CFW1).
T1 sequence (Q8CFW1 whole entry): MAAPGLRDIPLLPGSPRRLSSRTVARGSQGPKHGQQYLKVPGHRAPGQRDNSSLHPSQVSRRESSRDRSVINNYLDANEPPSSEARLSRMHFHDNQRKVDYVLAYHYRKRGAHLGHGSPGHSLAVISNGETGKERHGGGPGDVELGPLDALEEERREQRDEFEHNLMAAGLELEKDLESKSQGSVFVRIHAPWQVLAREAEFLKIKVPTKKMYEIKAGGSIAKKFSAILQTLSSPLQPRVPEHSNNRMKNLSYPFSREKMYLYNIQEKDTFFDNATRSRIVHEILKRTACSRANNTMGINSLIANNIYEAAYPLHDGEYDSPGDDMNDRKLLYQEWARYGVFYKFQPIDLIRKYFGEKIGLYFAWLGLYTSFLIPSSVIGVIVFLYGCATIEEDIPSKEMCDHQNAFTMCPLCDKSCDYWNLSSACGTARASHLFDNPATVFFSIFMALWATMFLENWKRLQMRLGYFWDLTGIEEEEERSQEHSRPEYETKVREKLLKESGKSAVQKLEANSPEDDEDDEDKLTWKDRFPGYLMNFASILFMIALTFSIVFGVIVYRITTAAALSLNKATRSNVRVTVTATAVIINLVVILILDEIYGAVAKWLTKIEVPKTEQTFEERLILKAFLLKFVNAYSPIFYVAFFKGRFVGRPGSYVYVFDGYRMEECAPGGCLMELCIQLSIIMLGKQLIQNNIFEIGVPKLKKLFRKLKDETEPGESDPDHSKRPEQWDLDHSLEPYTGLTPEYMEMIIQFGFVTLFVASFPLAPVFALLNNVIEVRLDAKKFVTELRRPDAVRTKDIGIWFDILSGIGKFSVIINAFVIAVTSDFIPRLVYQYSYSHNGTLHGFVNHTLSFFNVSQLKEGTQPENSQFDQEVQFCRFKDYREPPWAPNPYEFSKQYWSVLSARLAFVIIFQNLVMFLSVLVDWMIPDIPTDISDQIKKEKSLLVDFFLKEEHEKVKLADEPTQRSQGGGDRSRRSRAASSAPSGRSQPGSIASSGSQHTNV
The experiment in a line: Inhibition of GFP-fused mouse ANO2 channel expressed in HEK293A cells assessed as inhibition of channel current amplitude at membrane potential of +80 mV by patch clamp electrophysiology assay. The assay is classed as cell-based, HEK293-A. In short, it runs like this: (§1)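 Whole-cell recording at room temperature in HEK293A cells transfected with GFP-mANO1, GFP-mANO2 or GFP-mTTYH1. 1 s ramps from +80 to -80 mV, holding potential -10 mV. For ANO1/ANO2: pipette CsCl 146 mM with Ca-EGTA-NMDG, pH 7.3; bath NaCl-based, pH 7.3. For TTYH1: Tris-aspartate pipette (pH 7.2) and Tris-HCl bath (pH 7.4), with […] and BaCl2 added to block K+ channels, and hypotonic (220 mOsm/kg) bath. Washout recordings assessed reversibility.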
(In patch-clamp work, channel activity is measured electrically.)

Assay [3] has as its target T2, Protein tweety homolog 1 (Mus musculus) (UniProt Q9D3A9).
T2 sequence (whole entry): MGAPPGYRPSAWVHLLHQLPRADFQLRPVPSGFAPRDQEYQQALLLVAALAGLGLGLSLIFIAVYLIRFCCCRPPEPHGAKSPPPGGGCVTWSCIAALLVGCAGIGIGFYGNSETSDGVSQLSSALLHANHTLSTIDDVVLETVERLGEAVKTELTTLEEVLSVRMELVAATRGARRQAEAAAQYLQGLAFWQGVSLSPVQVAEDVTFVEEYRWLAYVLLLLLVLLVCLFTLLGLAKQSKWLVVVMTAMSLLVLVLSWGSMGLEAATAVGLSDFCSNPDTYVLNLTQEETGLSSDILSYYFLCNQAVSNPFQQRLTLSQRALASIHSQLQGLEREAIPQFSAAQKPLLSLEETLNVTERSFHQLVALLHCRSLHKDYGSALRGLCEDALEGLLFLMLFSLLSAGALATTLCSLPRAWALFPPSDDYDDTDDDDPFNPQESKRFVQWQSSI
In words: Inhibition of GFP-fused mouse TTYH1 channel expressed in HEK293A cells assessed as inhibition of channel current amplitude at 1 to 10 uM at membrane potential of +80 mV by patch clamp electrophysiology assay. The assay is classed as cell-based. The settings on record: HEK293-A, dose 1-10 µM. In short, it runs like this:
as §1

Calls of active or inactive are those of the source. No cut-off for these calls is given here.

For orientation: IC50 means the concentration at which inhibition is half-maximal.

In the case of `CC(C)(C)C(=O)Nc1sc2c(c1C(N)=O)CCC(C(C)(C)C)C2` (stereo not drawn), the inhibition result in the assay with U-251 [1] is “Dose-dependent effect”. Also, the inhibition result in the assay on U-251 [2] is “Active”. Moreover, on Anoctamin-2, the concentration for half-maximal inhibition (IC50) came to 15.4 µM. In addition, the inhibition result in assay [3] is “inactive”.
Consider `NC(=O)c1c(NC(=S)NC(=O)c2ccc(Cl)cc2)sc2c1CCC2`, for which the inhibition entry with U-251 [1] is “Dose-dependent effect”. Moreover, the inhibition entry with U-251 [2] is “Active”. The IC50 at Anoctamin-2 came out at 7.43 µM. The inhibition result in assay [3] is “inactive”.
